eIF2B yeast act – GCN4-lacZ reporter reduction in eIF2B-epsilon mutant yeast, primary screen, S. cerevisiae, eIF2B-epsilon R284H, Beta-Glo luminescence; 27,000 compounds, 0.91% hits; inhibition, % at 25 µM (by protocol);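 active means mutant luminescence inhibited past about 50% while wild type luminescence and mutant growth stay under set limits, limit read from the data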
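Material: yeast eIF2B-epsilon R284H mutant carrying GCN4–beta-galactosidase fusion. Medium: YPD yeast growth medium. Incubation: 16 h growth with compound at 30 °C, 90 min Beta-Glo step. Signal: Beta-Glo luminescence plus absorbance at 595 nm. Evaluation: % inhibition of reporter signal and growth versus controls. Doses: 25 µM single dose.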
Yeast tox – yeast growth toxicity, wild-type and mutant, primary screen, cytotoxicity control for eIF2B function restoration project, wild-type and eIF2Bepsilon R284H mutant, A595; S. cerevisiae wild-type growth, A595 turbidity, 16 h; growth inhibition, % at 25 µM (by protocol); 30,000 compounds, 0.3% hits; AID 685, 2007;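 active means mutant and wild-type yeast strains alike exhibit over 30% growth inhibition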
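system = S. cerevisiae wild-type or eIF2Bepsilon-R284H mutant strain | buffer or medium = YPD medium | dosing = one dose, 25 µM compound, 0.2% DMSO | schedule = 16 h at 30 °C | measured by = A595 turbidity | evaluation = growth inhibition (%) versus cell controls and blanks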
Hits are given with their value; . = inactive; / = no result shown. Only some compounds are listed: those with a hit (about 1% of all), similar ones and a draw of the others.

SMILES	eIF2B yeast act	Yeast tox
COc1ccccc1NC(=S)NNC(=O)c1ccccc1	58	.
C=CCSc1nc(C)c(CC=C)c(=O)[nH]1	.	/
NC1=NC(c2cn(-c3ccccc3)nc2-c2cccs2)n2c(nc3ccccc32)N1 (configuration not stated)	.	.
Cc1nnc(NC2CCCCC2)[nH]c1=O	65	.
COC(=O)C(NC(=O)c1ccc(Cl)cc1)(Nc1nc(C)cs1)C(F)(F)F (configuration not stated)	.	.
Cc1cccc(C)c1OCC(O)CNS(=O)(=O)c1ccccc1C(=O)N1CCCCC1 (configuration not stated)	.	.
Cc1ccc(NC(=S)N2CCC(N(C)CC3CCCO3)CC2)c(C)c1 (configuration not stated)	.	.
Nc1c(-c2ccccc2)cnn1-c1ccc(C(=O)O)cc1	.	.
O=C(c1ccccc1)N1CCN(C(=O)c2ccncc2)CC1	50.5	.
CC(C)NC(=O)CCNS(=O)(=O)c1ccc(Br)cc1	83	.
CC1(C)Cc2c(sc3c4nnnn4c4nnnn4c23)CO1	.	.
Fc1ccc(Nc2nc(Oc3ccc4c(c3)OCO4)nc(N3CCOCC3)n2)c(F)c1	57	.
CCc1c(C)c(C#N)c2nc3ccccc3n2c1NCc1ccco1	/	.
COC(=O)c1cn(CCOc2ccccc2)c2ccccc12	61	.
O=C(Cn1nnc(-c2ccccc2Cl)n1)NCc1ccc2c(c1)OCO2	/	.
c1ccc(Oc2nc(Oc3ccccc3)nc(N3CCOCC3)n2)cc1	.	.
CN1CCN(C2=Cc3ccccc3Sc3cc(F)c(Cl)cc32)CC1	.	99
N#C/C(=C/c1ccc(N2CCCCC2)o1)c1cccc(F)c1	/	.
COCCN1CCN(c2cc(-c3ccccc3)nc3cc(-c4cccc(F)c4)nn23)CC1	/	74
CC(=O)NCC(=O)N(C)C(C(=O)Nc1ccc(C(C)C)cc1)c1ccccc1 (configuration not stated)	/	.
CCOc1cc(-c2nc(-c3cc(OC)c(OC)c(OC)c3)no2)cc(OCC)c1OCC	.	.
O=C(CCS(=O)NCc1ccccc1)NCc1ccccc1 (configuration not stated)	.	.
Cn1c(=O)c(-c2cc(Br)ccc2N)nc2ccccc21	/	.
CCCCNC(=O)Nc1nnc(-c2ccc(Cl)cc2)o1	/	.
CCCc1n[nH]c2c1/C(=N\O)CCC2	.	.
SMILES	eIF2B yeast act	Yeast tox
CCCCN(C)CCCNC(=O)c1ccc(N2CCCC2=O)cc1	.	.
COC(=O)Cn1c2ccc(OC)cc2c2nc3ccccc3nc21	53	.
COc1ccc(OCC(=O)NCc2cccnc2)cc1	.	/
COc1cccc(C2(O)CCN(C(=O)Cc3cccnc3)CC2)c1	.	.
Cc1cccc(Cn2cnc3c(nnn3Cc3ccc(Cl)cc3)c2=O)c1	59	.
Cc1ncc(CCl)c2c1OC(C)(C)OC2	.	.
COc1ccc(OCc2nn3c(-c4ccccn4)nnc3s2)cc1	.	.
CCn1ccc(C(=O)NC2=C(C#N)CCC2)n1	.	.
CCOC(=O)CSc1nc2ccccc2c(=O)n1CCC(=O)NCCc1ccc(OC)c(OC)c1	.	.
CN(C)CCN1C(=O)C(O)=C(C(=O)c2cc3ccccc3o2)C1c1ccccn1 (configuration not stated)	.	.
CCc1ccc(C(=O)/C=C/c2ccc([N+](=O)[O-])o2)cc1	/	66
Cc1cc2n(n1)SC(Nc1ccccc1)N2 (configuration not stated)	55	/
CCN(CC)C(=O)CSC1=C(C#N)C(c2cccs2)C=C(C)N1 (configuration not stated)	.	.
O=c1c2ccccc2nc(CSc2ncnc3nc[nH]c23)n1-c1cccc(C(F)(F)F)c1	.	.
COC(=O)c1ccccc1NC(=O)CSc1nc(-c2ccco2)cc(C(F)(F)F)n1	66	.
O=c1[nH]c(NC2CCCCC2)nnc1Cc1ccccc1	.	.
Cc1ccc(Cn2nnc3c(=O)n(CC(=O)N4CCCc5ccccc54)cnc32)cc1	.	.
Cc1ccccc1N1C(=O)c2ccccc2NC1c1ccncc1 (configuration not stated)	/	.
O=C(CCS(=O)CCC(=O)NCc1ccccc1)NCc1ccccc1	55	.
Cc1nc(SCC(=O)Nc2c(C)n(C)n(-c3ccccc3)c2=O)[nH]c(=O)c1C	.	.
Cc1ccc(N2C(=O)C3C4C=CC(C4)C3C2=O)cc1C (configuration not stated)	.	.
Cc1ccc(NC2CC(=O)N(Cc3ccccc3)C2=O)cc1 (configuration not stated)	/	.
CC(=O)Oc1ccc(NC(=O)Cc2ccccc2)cc1	58	.
COC(=O)c1cn(CCOc2ccccc2OC)c2ccccc12	.	/
CCOc1cc(-c2nc(-c3ccc(C)nc3OCC)no2)cc(OCC)c1OCC	56	/
CCS(=O)(=O)N1CCN(C(=O)c2ccccc2)CC1	.	.
COc1ccccc1NC(=O)Oc1ccc(C(C)=O)cc1	.	.
